Published values collected from several papers.
Lines come from different studies, so protocols differ.
Target: Serine/threonine-protein kinase PAK 4 (PAK4, Homo sapiens, UniProt O96013)

SMILES	assay	conditions	remaining binding [%]
FC(F)(F)Oc1cccc(-c2cnc3ccc(-c4ccncc4)nn23)c1	cell-free assay, competition with immobilised ligand	5 µM	47
N#Cc1ccccc1CSc1nnc2c(n1)[nH]c1ccccc12	binding, competition with immobilised ligand	10 µM	87
C[C@@H]1CN(c2ccc3ncc(-c4ccc5[nH]nc(C6CC6)c5c4)n3n2)C[C@H](C)O1	binding, competition with immobilised ligand	0.5 µM	83
CNC(=O)[C@@H]1CC[C@@H](n2c(-c3ccc4cnccc4c3)nc3ccc(C(=O)NCc4cccc(C(N)=O)c4)cc32)C1	binding, competition with immobilised ligand	1 µM	100
CCC(=O)N[C@@H]1CC[C@H](C(=O)N(C)c2ccc(-c3nc4ccccc4o3)cc2)C1	cell-free assay, competition with immobilised ligand	1 µM	100
CN(c1nccc(-c2cnn3ncccc23)n1)C1CC1	binding	1 µM	100
C[C@@H](c1ccc(-n2cnc3c(N)ncnc32)cc1)N1CCc2nn(C)c(Cc3ccccc3)c2C1=O	binding, competition with immobilised ligand	0.1 µM	100
N[C@@H]1CCN(c2nccc(-c3cnn4ncccc34)n2)C1	binding	1 µM	100
CN1CCN(c2cnc3c(C4CCN(C(=O)c5ccc(OC(F)(F)F)cc5N)CC4)ncnc3c2)CC1	cell-free assay, competition with immobilised ligand	1 µM	91
CN(CCCC(F)(F)F)c1nccc(-c2cnn3ncccc23)n1	binding	1 µM	100
O=C(NCCCN1CCOCC1)c1ccc(Nc2ncc(Cl)c(-c3ccc(Cl)s3)n2)cc1	binding, competition with immobilised ligand	1 µM	89
O=C(N1CCS(=O)(=O)CC1)N1C[C@H](c2ccc(OC(F)(F)F)cc2)C[C@H](c2nc(C3CC3)no2)C1	cell-free assay, competition with immobilised ligand	1 µM	100
O=C(Nc1c[nH]nc1C(=O)NC1CCNCC1)c1cc(F)cc(F)c1	binding, competition with immobilised ligand	1 µM	100
Cc1cnc(Nc2ccc(C(=O)N3CCC(N4CCCC4)CC3)cc2)nc1-c1cc2ccccc2s1	binding, competition with immobilised ligand	1 µM	70
C[C@@H](c1cccc(C#N)c1)n1cc(Cl)cc(C(N)=O)c1=N	cell-free assay, competition with immobilised ligand	1 µM	100
CC1CCCN1c1nccc(-c2cnn3ncccc23)n1 (stereo not shown)	binding	1 µM	100
O=C(c1ccc(Nc2ncc(Cl)c(-c3ccc(Cl)s3)n2)cc1)N1CCC(N2CCCC2)CC1	binding, competition with immobilised ligand	1 µM	53
COc1cnc(Nc2cccc(S(N)(=O)=O)c2)nc1N1CCN(c2ccccc2)CC1	binding, competition with immobilised ligand	1 µM	95
CN(C)c1ncc(F)c(-c2cnn3ncccc23)n1	binding	1 µM	80
O=C(NS(=O)(=O)c1ccc(NCC2CCOCC2)c([N+](=O)[O-])c1)c1ccc(N2CCN(Cc3ccc(C(F)(F)F)cc3-c3ccc(Cl)cc3)CC2)cc1Oc1cnc2[nH]ccc2c1	cell-free assay, competition with immobilised ligand	1 µM	93
C[C@H]1CCN(c2nccc(-c3cnn4ncccc34)n2)C1	binding	1 µM	95
O=C(NC[C@@H]1[C@H]2CN(C(=O)OCc3cc(C(F)(F)F)cc(C(F)(F)F)c3)C[C@@H]12)c1ccc2[nH]nnc2c1	cell-free assay, competition with immobilised ligand	1 µM	100
Nc1ncc2c(n1)-c1c([nH]c3ccc(C#CC4CC4)cc13)CCCC2	binding, competition with immobilised ligand	1 µM	76
Cc1cnn2ncc(-c3ccnc(N(C)C)n3)c2c1	binding	1 µM	100
Cc1nc(N2CC[C@@H](O)C2)ncc1-c1cc(C(F)(F)F)cc2[nH]ncc12	cell-free assay, competition with immobilised ligand	1 µM	100
